In ChEMBL document CHEMBL3098049, “Concise synthesis and biological evaluation of 2-Aroyl-5-amino benzo[b]thiophene derivatives as a novel class of potent antimitotic agents” (J Med Chem, 2013):
Calls of active or inactive are those of the source. The calls are words filed in the database; no cut-off is given here.

Assays:
HeLa [1] = test: Downregulation of cdc25c protein expression in human HeLa cells at 10 to 100 nM after 24 to 48 hrs by Western blot analysis; assay type: functional, cell-based
In short: (§1)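 HeLa cultures treated 24 or 48 h, washed in cold PBS, lysed 30 min at 0 °C, clarified at 15000g. 20 μg protein run on 7.5−15% gradient SDS-PAGE and blotted to PVDF. Primary antibodies 2 h at room temperature, peroxidase secondary 60 min, ECL detection. Membranes stripped and reprobed for β-actin as loading control.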

HeLa [2] = test: Effect on cyclin B protein expression in human HeLa cells at 10 to 100 nM after 24 to 48 hrs by Western blot analysis; assay type: functional, cell-based; in short: as §1
Jurkat [3] = test: Cell cycle arrest in human Jurkat cells assessed as reduction in S phase up to 60 nM after 24 hrs by propidium iodide staining-based flow cytometric analysis relative to control; assay type: functional
In short: (§2)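 Jurkat cells treated for 24 h, fixed, PI-labelled and analysed by flow cytometry for cell-cycle phase distribution. Mean of three independent experiments.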

HeLa [4] = test: Cell cycle arrest in human HeLa cells assessed as reduction in S phase up to 60 nM after 24 hrs by propidium iodide staining-based flow cytometric analysis; assay type: functional
In short: (§3)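 HeLa cells (5 × 10⁵) treated for 24 h. Harvested, fixed in 70% ethanol chilled to 0 °C, then suspended in RNase with 0.1% Triton X-100. DNA stained with PI, analysed by flow cytometry as DNA-content histograms. Mean of three independent experiments.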

Jurkat [5] = test: Cell cycle arrest in human Jurkat cells assessed as accumulation at G2/M phase at 15 to 30 nM after 24 hrs by propidium iodide staining-based flow cytometric analysis relative to control; assay type: functional; in short: as §2
Jurkat [6] = test: Cell cycle arrest in human Jurkat cells assessed as accumulation at G2/M phase after 24 hrs by propidium iodide staining-based flow cytometric analysis; assay type: functional; in short: as §2
PBL [7] = test: Cytotoxicity against PHA-stimulated human PBL assessed as growth inhibition after 72 hrs by MTT assay; assay type: cell-based
In short: (§4)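 Human PBL from healthy donors were isolated on a density gradient, washed, and held overnight in RPMI-1640 with 10% FBS. For proliferating cultures, nonadherent cells were resuspended at 5 × 10⁵ cells/mL with 2.5 μg/mL PHA; resting PBL received no PHA. Cells were exposed to varying compound concentrations, and viability was read by MTT after 72 h. IC50 is the concentration reducing growth by 50%, as the mean of three independent experiments.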

PBL [8] = test: Cytotoxicity against resting phase of human PBL assessed as growth inhibition after 72 hrs by MTT assay; assay type: cell-based; in short: as §4
L1210 = test: Cytotoxicity against mouse L1210 cells assessed as growth inhibition after 48 hrs by coulter counting analysis; assay type: functional, cell-based; conditions: L1210, 48 h
In short: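 Cells suspended at (3−5) × 10⁵ cells/mL and mixed 1:1 with compound dilutions. Incubated 48 h at 37 °C, counted with a Coulter counter. IC₅₀ = concentration inhibiting proliferation by 50%. Mean of at least three independent experiments.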

[9] = Cytotoxicity against mouse FM3A/0 cells assessed as growth inhibition after 48 hrs by coulter counting analysis; assay type: functional, cell-based; conditions: FM3A/0, 48 h
Jurkat [10] = test: Cell cycle arrest in human Jurkat cells assessed as accumulation at G2/M phase at 10 nM after 24 hrs by propidium iodide staining-based flow cytometric analysis; assay type: functional; in short: as §2
HeLa [11] = test: Cell cycle arrest in human HeLa cells assessed as accumulation at G2/M phase at 10 nM after 24 hrs by propidium iodide staining-based flow cytometric analysis; assay type: functional; in short: as §3
[12] = Selectivity ratio of IC50 for HUVEC to IC50 for human HeLa cells; assay type: ADME, cell-based; conditions: HUVEC and HeLa cells, read-out: Ratio IC50
[13] = Selectivity ratio of IC50 for HUVEC to IC50 for human CEM/0 cells; assay type: ADME, cell-based; conditions: HUVEC and CEM/0 cells, read-out: Ratio IC50
[14] = Selectivity ratio of IC50 for HUVEC to IC50 for mouse L1210 cells; assay type: ADME, cell-based; conditions: HUVEC and L1210 cells, read-out: Ratio IC50
MNNG-HOS [15] = test: Antitumor activity against human MNNG-HOS cells xenografted in Balb/c-nu mouse assessed as tumor growth inhibition at 50 mg/kg, ip measured after 3 days; assay type: functional, organism-based; set-up: dose 50 mg/kg; conditions: HOS-TE85
MNNG-HOS [16] = test: Antitumor activity against human MNNG-HOS cells xenografted in Balb/c-nu mouse assessed as reduction in tumor weight at 50 mg/kg, ip administered once every 3 days for 9 days measured after day 18; assay type: functional, organism-based; set-up: dose 50 mg/kg; conditions: HOS-TE85
In short: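 MNNG/HOS osteosarcoma cells grown to exponential phase, suspended in FBS-free MEM (10⁷ cells/mL), 0.1 mL injected into back hypodermis of nude mice. At ~100 mm³, 12 mice randomised to three groups (vehicle, CA-4P in isotonic saline, test in 5% DMSO/olive oil). 50 mg/kg ip at 0.01 mL/g on days 0, 3, 6, 9. Tumour volume and body weight tracked; tumours excised and weighed day 18; […].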

MNNG-HOS [17] = test: Cytotoxicity against human MNNG-HOS cells; assay type: functional, cell-based; conditions: HOS-TE85
HeLa [18] = test: Downregulation of Xiap protein expression in human HeLa cells at 10 to 100 nM after 24 to 48 hrs by Western blot analysis; assay type: functional, cell-based; in short: as §1
HeLa [19] = test: Induction of apoptosis in human HeLa cells assessed as PARP cleavage at 10 nM after 24 hrs by Western blot analysis; assay type: functional, cell-based; in short: as §1
HeLa [20] = test: Induction of apoptosis in human HeLa cells assessed as caspase-3 cleavage at 10 to 100 nM after 24 to 48 hrs by Western blot analysis; assay type: functional, cell-based; in short: as §1
HeLa [21] = test: Induction of mitochondrial ROS generation in human HeLa cells at 15 to 250 nM by H2-DCFDA staining-based flow cytometric analysis; assay type: functional, cell-based; conditions: TDE = time-dependent effect
In short: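 HeLa cells incubated 24 or 48 h with compound, stained with H₂-DCFDA, and intracellular ROS measured by flow cytometry. Mean of three independent experiments.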

HeLa [22] = test: Induction of mitochondrial membrane depolarization in human HeLa cells after 24 to 48 hrs by JC-1 staining-based fluorescence assay; assay type: functional, cell-based
In short: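 HeLa cells treated 24 or 48 h, then stained with JC-1. Cells with depolarised mitochondria quantified by flow cytometry. Mean of three independent experiments.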

HeLa [23] = test: Induction of apoptosis in human HeLa cells at 15 nM after 24 to 48 hrs by annexin-V-FITC/propidium iodide staining-based flow cytometric analysis; assay type: functional, cell-based
In short: (§5)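 HeLa cells treated 24 or 48 h, stained with annexin-V-FITC and PI, analysed by flow cytometry. Excitation 488 nm; emission 525 nm for FITC, 585 nm for PI. Gating separates live, early apoptotic, late apoptotic and necrotic cells. Mean of three independent experiments.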

HeLa [24] = test: Induction of apoptosis in human HeLa cells after 24 to 48 hrs by annexin-V-FITC/propidium iodide staining-based flow cytometric analysis; assay type: functional, cell-based; in short: as §5
HeLa [25] = test: Induction of DNA damage in human HeLa cells assessed as upregulation of gamma-H2A.X protein expression at 10 nM after 48 hrs by Western blot analysis; assay type: functional, cell-based; in short: as §1
HeLa [26] = test: Induction of DNA damage in human HeLa cells assessed as upregulation of gamma-H2A.X protein expression at 100 nM after 24 hrs by Western blot analysis; assay type: functional, cell-based; in short: as §1

## COc1cc(C(=O)c2cc3cc(N)cc(OC)c3s2)cc(OC)c1OC
HeLa [1]
  Activity: Active
HeLa [2]
  Activity: inactive
Jurkat [3]
  Activity: Active
HeLa [4]
  Activity: Active
Jurkat [5]
  Activity: 40%
Jurkat [6]
  Activity: Dose-dependent effect
PBL [7]
  IC50: 20600 nM
PBL [8]
  IC50: 24700 nM
L1210
  IC50: 5 nM
[9]
  IC50: 12 nM
Jurkat [10]
  Activity: Active
HeLa [11]
  Activity: Active
[12]
  selectivity ratio: 460
[13]
  selectivity ratio: 460
[14]
  selectivity ratio: 460
MNNG-HOS [15]
  TGI: Active
MNNG-HOS [16]
  Activity: Active
MNNG-HOS [17]
  IC50: 1 nM
HeLa [18]
  Activity: Active
HeLa [19]
  Activity: Active
HeLa [20]
  Activity: Active
HeLa [21]
  Activity: tde
HeLa [22]
  Activity: Dose-dependent effect
HeLa [23]
  Activity: Active
HeLa [24]
  Activity: Dose-dependent effect
HeLa [25]
  Activity: Active
HeLa [26]
  Activity: Active
